This note sets out measurements from ChEMBL document CHEMBL4261530, “Rational design and synthesis of novel phenylsulfonyl-benzamides as anti-prostate cancer agents” (Medchemcomm, 2017).

In data set [1] the test system is LNCaP. The experiment in a line: Antiproliferative activity against human LNCAP cells after 96 hrs by propidium iodide staining-based fluorescence assay. In kind it is functional, cell-based.
In data set [2] the test system is VCaP. The experiment in a line: Potency index, ratio of enzalutamide IC50 to test compound IC50 for human VCaP cells. The format is functional.
The test system of data set [3] is CWR22R. The experiment in a line: Potency index, ratio of enzalutamide IC50 to test compound IC50 for human 22Rv1 cells. The format is functional.
Data set [4] deals with DU-145. The experiment in a line: Antiproliferative activity against human DU145 cells after 96 hrs by propidium iodide staining-based fluorescence assay. The format is functional, cell-based.
Data set [5] deals with HEK293. The experiment in a line: Cytotoxicity against HEK293 cells assessed as reduction in cell viability at 10 uM after 24 hrs by CellTiter-Blue assay relative to control. The format is cell-based. To be noted: human, hek293, 24 h. The procedure, abridged:
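HEK293 cells in DMEM with 10% FBS and 2 mM L-glutamine, seeded at 100,000 cells/ml and treated after 24 h at 10 µM for 24 h. […] Cell Titer Blue added for 2 h at 37°C, fluorescence read at 560/590 nm.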
Background: The colour change of resazurin is a common sign of viable cells or microbes.

Data set [6] has as its system DU-145. The experiment in a line: Potency index, ratio of enzalutamide IC50 to test compound IC50 for human DU145 cells. In kind it is functional.
Data set [7] has as its system CWR22R. Description: Antiproliferative activity against human 22Rv1 cells after 96 hrs by propidium iodide staining-based fluorescence assay. The format is functional, cell-based.
Data set [8] concerns LNCaP. Description: Potency index, ratio of enzalutamide IC50 to test compound IC50 for human LNCAP cells. In kind it is functional.
Data set [9] relates to VCaP. The experiment in a line: Antiproliferative activity against human VCaP cells after 96 hrs by propidium iodide staining-based fluorescence assay. The format is functional, cell-based.

With `O=C(Nc1ccc(S(F)(F)(F)(F)F)cc1)c1ccc(Sc2ccc(O)cc2)cc1`, the Activity entry in [1] was “Dose-dependent effect”; in [4], “Dose-dependent effect”; in data set [5], “Toxic”; in [7], “Dose-dependent effect”; in [9] it was “Dose-dependent effect”. For the same compound, the “Ratio IC50” value in [2], in data set [3], in data set [6] and in data set [8] was “<=8” throughout.
Take `O=C(Nc1ccc(S(F)(F)(F)(F)F)cc1)c1ccc(S(=O)(=O)c2ccc(O)cc2)cc1`: the Activity entry in [1] is “Dose-dependent effect”; in [4], “Dose-dependent effect”; in [5], greater than 50%; in [7], “Dose-dependent effect”; in data set [9] it was “Dose-dependent effect”. Moreover, the “Ratio IC50” value in data set [2], in data set [3], in [6] and in data set [8] was “<=8” in each case.
With `O=C(Nc1cc(C(F)(F)F)ccc1C(F)(F)F)c1ccc(Sc2ccc(O)cc2)cc1`, the Activity entry in data set [1] is “Dose-dependent effect”; in [4] it was “Dose-dependent effect”; in data set [5], “Toxic”; in [7] it was “Dose-dependent effect”; in [9], “Dose-dependent effect”. In addition, the “Ratio IC50” value in data set [2], in [3], in data set [6] and in [8] was “<=8” in each case.
Turning to `O=C(Nc1ccc([N+](=O)[O-])c(C(F)(F)F)c1)c1ccc(S(=O)(=O)c2ccc(O)cc2)cc1`, the Activity entry in data set [1], in data set [4], in [7] and in data set [9] was “Dose-dependent effect” throughout. Moreover, the “Ratio IC50” value in [2], in [3], in data set [6] and in data set [8] was “<=8” each time.
Take `O=C(Nc1ccc(C(F)(F)F)cc1)c1ccc(S(=O)(=O)c2ccc(O)cc2)cc1`: the Activity result in data set [1], in data set [4], in data set [7] and in data set [9] was “Dose-dependent effect” throughout. The “Ratio IC50” value in data set [2], in [3], in [6] and in [8] was “<=8” each time.
For the compound `N#Cc1ccc(NC(=O)c2ccc(S(=O)(=O)c3cccc(C(F)(F)F)c3)cc2)cc1C(F)(F)F`, the Activity result in [1], in data set [4], in data set [7] and in [9] was “Dose-dependent effect” in each case. The “Ratio IC50” value in [2], in data set [3], in [6] and in data set [8] was “<=8” each time.
In the case of `O=C(Nc1cc(C(F)(F)F)ccc1C(F)(F)F)c1ccc(S(=O)(=O)c2ccc(O)cc2)cc1`, the Activity entry in [1], in data set [4], in data set [7] and in data set [9] was “Dose-dependent effect” each time. For the same compound, the “Ratio IC50” value in [2], in [3], in data set [6] and in data set [8] was “<=8” throughout.
As to `N#Cc1ccc(NC(=O)c2ccc(Sc3cccc(C(F)(F)F)c3)cc2)cc1C(F)(F)F`, the Activity entry in data set [1], in data set [4], in data set [7] and in data set [9] was “Dose-dependent effect” in each case. In addition, the “Ratio IC50” value in [2], in data set [3], in data set [6] and in data set [8] was “<=8” each time.
